This is an account of results in PubChem BioAssay.

Assay [1] in a line: S. cerevisiae growth inhibition in permissive medium (OD615), pilot counter-assay for S. cerevisiae lifespan shortening project, permissive growth control (AID 705;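 active = growth inhibition above 25% in both replicates, a cutoff set 3 SD above the mean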). The conditions noted are these: OD615, 24 h, at 10 µM, hits give high values. Put shortly:
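System – S. cerevisiae with engineered DeaD lifespan system · Buffer or medium – SC raffinose/galactose permissive medium · Schedule – cells pre-grown 4 h, then 24 h compound exposure, 30 °C humidified · Technique – culture turbidity as optical density at 615 nm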

A short description of assay [2]: S. cerevisiae growth inhibition in restrictive medium, OD615, pilot screen, restrictive growth control, yeast lifespan reduction project (AID 706;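 active = growth inhibition above a set limit, 3 SD over mean compound inhibition, in both replicates, cut at about 43% in these data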;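 note: modified DeaD lifespan yeast strain shifted to restrictive glucose medium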). The conditions noted are these: OD615, 48 h, at 10 µM, hits give high values. Put shortly:
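Material: engineered S. cerevisiae DeaD strain / Medium: glucose-based CSMM-D restrictive medium / Compound: single dose of 10 µM compound final, 0.25% DMSO / Timing: 4 h pre-incubation, 48 h exposure at 30 °C / Technique: OD615 absorbance reading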

A short description of assay [3]: doxorubicin toxicity protection in MRP-1 cells – H69AR cells, CellTiter-Glo, duplicate, MRP-1 activator project, pilot screen (AID 807).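 Note: compound pretreatment 18-22 h then 72 h combined with doxorubicin; 0% = doxorubicin alone and 100% = vehicle without doxorubicin.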 Particulars: H69AR viability with doxorubicin, CellTiter-Glo luminescence; at 10 µM; hits give high values. (In general: ATP-based viability assays read luminescence as a measure of living cells.)
Assay [4] can be described thus: viability of HCT116 without oncogenic beta-catenin – human colon tumor cells, pilot screen (AID 823;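 active = cell viability at or below a set limit in both duplicate runs, the limit being the all-compound median minus 4 SD, cut at about 23% in these data, passing the limit was not always enough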;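 note: 0% = wells killed by 20 µM Hyamine and 100% = untreated DMSO cell wells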). The conditions noted are these: HCT116 beta-catenin knockout viability, CellTiter-Glo, 60 h; at 10 µM; hits give low values.
Assay [5] can be described thus: viability of PTEN-null HCT116 cells – cell-based, HCT116 clonal line, CellTiter-Glo, pilot screen (AID 824;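 active = viability at or below 27.92% in each of two runs, the all-compound median minus 4 SD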;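 note: 0% = 20 µM Hyamine control and 100% = vehicle cell control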). The conditions noted are these: HCT116 PTEN-deleted viability, 60 h, at 10 µM, hits give low values.
The nature of assay [6]: RAM pathway blockade in budding yeast – dse1pr::URA3 reporter, 5-FOA selection, pilot screen (AID 869;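 active = inhibition over a set limit, the all-compound mean plus 3 SD, in both replicate runs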;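 note: 0% = DMSO wells with no growth and 100% = 10 µM 1-NA-PP1 with full growth; RAM network block rescues cells from 5-FOA so hits raise OD615 growth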). Particulars: S. cerevisiae dse1pr::URA3 5-FOA growth, OD615, 2 d; at 10 µM; hits give high values; strain carries analog-sensitive mutant Cbk1 kinase.
Assay [7] is described as follows: RAM signaling pathway blockade in yeast – S. cerevisiae, Pdr1DBD-CYC8 efflux-inhibited sensitized strain, primary screen (AID 1298;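 active = RAM network inhibition above 8.4% in each of two replicates, 3 SD over the compound average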;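 note: 0% = DMSO untreated cells without growth and 100% = 10 µM 1-NA-PP1 full growth; higher means more yeast growth rescued from 5-FOA killing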). Particulars: S. cerevisiae cbk1-as DSE1-URA3 strain, 5-FOA growth OD615, 2 d; at 50 µM; hits give high values.

Values without a mark were called inactive. Inconclusive results are not listed. Active and inactive are the calls of the source.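 Rule for the calls, unless noted: active = viability increase at or above a cutoff of the median across tested compounds plus 3 SD (cut at about 8.5% in these data, passing the limit was not always enough); inconclusive = some gains above the cutoff, reason not given; inactive = the rest.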

As usually defined, the viability is a read-out of living cells in per cent, often relative to untreated cells. One may read the inhibition as the change of the read-out against control, counted positive when it falls.

Regarding `COC(=O)Cn1c(=NC(=O)C2CC2)sc2c(C)cc(C)cc21`, the growth inhibition in assay [1] was -12.3%; in assay [2], -19%. Besides, the viability increase in assay [3] is -2.07%. In addition, the viability in assay [4] is 92.9%; in assay [5] it was 91.4%. Also, the inhibition in assay [6] was 0.27%. Besides, the RAM network inhibition in assay [7] was 4.34%.

As for `CCSc1nc2c(cnn2-c2ccc(C)c(C)c2)c(=O)[nH]1`, the figures for the growth inhibition in assay [1] and in assay [2] were -2.47% and -2.05%, respectively. In assay [3], the viability increase was -1%. The viability is 98.8% in assay [4] and 94.2% in assay [5]. For the same molecule, the inhibition in assay [6] was 1.42%. Also, in assay [7], the RAM network inhibition is 7.85%.

As for `CC(C)c1ccc(N(CC(=O)O)S(=O)(=O)c2cccnc2)cc1`, the growth inhibition in assay [1] is -2%; in assay [2], 8.54%. In addition, the viability increase in assay [3] is -1.28%. Also, the figures for the viability in assay [4] and in assay [5] were 93.3% and 98.7%, respectively. Further, the inhibition in assay [6] was -0.135%. In assay [7], the RAM network inhibition was -1.88%.

Regarding `O=C(Cn1cc2c(n1)CCCCC2)Nc1ccc(F)cc1F`, the growth inhibition is -4.89% in assay [1] and 4.12% in assay [2]. Also, the viability increase in assay [3] was 0.49%. In addition, the figures for the viability in assay [4] and in assay [5] were 104% and 97%, respectively. For the same molecule, in assay [6], the inhibition is 0.55%. In assay [7], the RAM network inhibition was 2.75%.

Regarding `CC1CCN(C(=O)CSc2ccc3nnc(-c4cccc(F)c4)n3n2)CC1`, the figures for the growth inhibition in assay [1] and in assay [2] were -0.835% and -0.735%, respectively. Also, in assay [3], the viability increase is -3.12%. In addition, the viability was 79.5% in assay [4] and 81.3% in assay [5]. In assay [6], the inhibition is 0.67%. Besides, in assay [7], the RAM network inhibition was -1.03%.

Take `CCOC(=O)CNC(=O)CSc1nc2sc(C)c(C)c2c(=O)n1C`: the results for the growth inhibition in assay [1] and in assay [2] were -0.13% and 34.3%, respectively. In addition, the viability increase in assay [3] is -3.44%. Besides, the viability is 98.4% in assay [4] and 97.6% in assay [5]. In addition, the inhibition in assay [6] is 3.61%. Further, in assay [7], the RAM network inhibition was 5.94%.

As for `O=S(=O)(c1ccc(Cl)c(Cl)c1)N1CCc2nc3ccccc3n2CC1`, the growth inhibition in assay [1] was -5.17%; in assay [2], 4.47%. The viability increase in assay [3] is -1.28%. Further, the figures for the viability in assay [4] and in assay [5] were 98.9% and 102%, respectively. For the same molecule, the inhibition in assay [6] is 1.75%. Further, in assay [7], the RAM network inhibition is 6.73%.

Regarding `Cc1ccc(Cl)cc1N1CCN(C(=O)C2CCN(c3nnc(-n4cccc4)s3)CC2)CC1`, the growth inhibition in assay [1] was -6.07%; in assay [2], -7.06%. For the same molecule, in assay [3], the viability increase is 2.36%. The viability in assay [4] and in assay [5] was 64% throughout. Also, in assay [6], the inhibition was 4.06%. Moreover, the RAM network inhibition in assay [7] was 8.04%.

On to `COCCOC(=O)C1=C(C)NC(=O)NC1C1CC=CCC1` (stereo unspecified), for which the growth inhibition in assay [1] was -6.74%; in assay [2], -6.73%. Moreover, the viability increase in assay [3] was 0.63%. Further, the values for the viability in assay [4] and in assay [5] were 91.5% and 101%, respectively. Moreover, in assay [6], the inhibition is 1.45%. Also, the RAM network inhibition in assay [7] is 5.08%.

Regarding `O=S(=O)(c1ccc(-c2cn3ccccc3n2)cc1)N1CCOCC1`, the growth inhibition in assay [1] was 1.49%; in assay [2], -12.4%. In addition, in assay [3], the viability increase was -3.55%. Further, the viability is 86.7% in assay [4] and 97.3% in assay [5]. In addition, the inhibition in assay [6] was 1.14%. The RAM network inhibition in assay [7] was 3.9%.

As to `CCOc1ccc(C2c3c(oc4cc(C)c(C)cc4c3=O)C(=O)N2CCCN2CCOCC2)cc1` (stereo unspecified), the growth inhibition in assay [1] was -1.96%; in assay [2], -6.06%. Also, the viability increase in assay [3] was -3.05%. In addition, the results for the viability in assay [4] and in assay [5] were 94.1% and 94.6%, respectively. For the same molecule, the inhibition in assay [6] was 0.615%. Also, in assay [7], the RAM network inhibition was 2.24%.

`CCOC(=O)CSC1=C(C#N)C(c2ccc(C)s2)CC(=O)N1` (stereo unspecified): the growth inhibition in assay [1] was -9.3%; in assay [2], -13.3%. Also, the viability increase in assay [3] was -5.84%. Moreover, the figures for the viability in assay [4] and in assay [5] were 15.9% (active) and 16% (active), respectively. Further, the inhibition in assay [6] is 1.54%. The RAM network inhibition in assay [7] was 0.22%.

With `COc1cc(/C=N/n2cnnc2)ccc1OC(=O)c1ccncc1`, the results for the growth inhibition in assay [1] and in assay [2] were -13.9% and -15.2%, respectively. In addition, the viability increase in assay [3] is -2.23%. The figures for the viability in assay [4] and in assay [5] were 92.9% and 99.1%, respectively. Also, the inhibition in assay [6] was 1.43%. Moreover, the RAM network inhibition in assay [7] was 1.08%.

As for `CC(=O)NCCOc1c(C)cc(S(N)(=O)=O)cc1C`, the growth inhibition in assay [1] was 0.295%; in assay [2], -6.93%. For the same molecule, the viability increase in assay [3] is -1.25%. Also, the viability was 92.4% in assay [4] and 90.1% in assay [5]. For the same molecule, the inhibition in assay [6] is 0.43%. Also, the RAM network inhibition in assay [7] is 1.68%.

In the case of `S=c1nc(-c2ccccc2)n(CCCn2ccnc2)c2c1CCCC2`, the values for the growth inhibition in assay [1] and in assay [2] were -6.46% and -0.21%, respectively. Also, the viability increase in assay [3] was 0.85%. In addition, the results for the viability in assay [4] and in assay [5] were 102% and 95.6%, respectively. For the same molecule, the inhibition in assay [6] is 2.03%. Besides, the RAM network inhibition in assay [7] is -0.69%.

Take `Cc1cccc(NC(=O)CCNS(=O)(=O)c2cccc3nsnc23)c1`: the growth inhibition in assay [1] was -7.62%; in assay [2], -12.6%. For the same molecule, the viability increase in assay [3] was -2.32%. Besides, the viability in assay [4] was 94.5%; in assay [5], 90.7%. The inhibition in assay [6] was 1.34%. Also, the RAM network inhibition in assay [7] was 1.66%.

As for `Cn1c(=O)oc2cc(S(=O)(=O)NCCCN3CCCC3=O)ccc21`, the growth inhibition is -7.4% in assay [1] and -6.43% in assay [2]. In addition, in assay [3], the viability increase was -2.65%. Also, the values for the viability in assay [4] and in assay [5] were 99% and 98.7%, respectively. Further, the inhibition in assay [6] is 0.615%. For the same molecule, in assay [7], the RAM network inhibition was 0.74%.

For `O=C(CNC(=O)c1ccccc1F)NC1CC1`, the growth inhibition in assay [1] is -8.56%; in assay [2], -2.84%. For the same molecule, in assay [3], the viability increase is -2.87%. Moreover, the values for the viability in assay [4] and in assay [5] were 99.3% and 96.4%, respectively. Further, the inhibition in assay [6] was 0.76%. Moreover, in assay [7], the RAM network inhibition is 6.17%.
